Assay results from ChEMBL document CHEMBL1124777, “Specific bradycardic agents. 1. Chemistry, pharmacology, and structure-activity relationships of substituted benzazepinones, a-new class of compounds exerting antiischemic properties” (1990).
Values after ≈ are worked out from the molar mass of the structure shown.

Experiments:
Rattus norvegicus = assay: Bradycardic activity measured as a percentage decrease of heart rate after 5 mg/kg intravenous administration in anesthetized rats; format: functional
How it was run: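 Male Chbb:THOM rats (200–250 g) were anesthetized with pentobarbital sodium 50 mg/kg ip, with tracheal cannulation and artificial respiration. Heart rate was recorded continuously by an ECG-triggered beat-to-beat tachograph. Dose was 5 mg/kg iv via the jugular vein. Rate was read at 2, 5 and 20 min, and the reduction taken at 5 min.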

Felis catus [1] = assay: Evaluated in vivo for bradycardic activity in anesthetized cat as a measure of % decrease of heart rate after 1 mg/Kg intravenous administration of the compound.; format: functional
Felis catus [2] = assay: Evaluated in vivo for bradycardic activity in anesthetized cat as a measure of percent decrease of heart rate after 1 mg/kg intravenous administration; format: functional
Cavia porcellus [3] = organism: Cavia porcellus; assay: Evaluated in vitro for the effect on spontaneous rate in isolated guinea pig atria; format: functional
How it was run: (§1)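 Spontaneously beating guinea pig atria (either sex, 300–500 g) were held in modified Tyrode's solution gassed with 98% O₂/2% CO₂, at 1 g resting tension and 37 °C. Equilibration lasted at least 30 min, until rate varied by no more than 5 beats/min. Recording was isometric. EC₃₀ is the concentration lowering predrug rate by 30%, given with 95% confidence limits.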

Oryctolagus cuniculus = organism: Oryctolagus cuniculus; assay: Evaluated in vitro for the effect on K+ induced aortic contraction in isolated aortic strips of rabbit; format: functional; settings: Aorta
[4] = Ratio between the EC30 values of aortic contracture and atrial rate; format: functional, Cardiac atrium
How it was run: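 Guinea pig atria (300–500 g, either sex) in modified Tyrode's gassed with 98% O2/2% CO2, resting tension 1 g. Rate measured in spontaneously beating atria at 37 °C after at least 30 min equilibration. Rabbit aortic strips contracted with 40 mM KCl plus 1.8 mM CaCl2 to a plateau. EC30 is the concentration relaxing the contracture, or lowering the predrug rate, by 30%.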

[5] = Ratio between the EC30 values of atrial contractility and atrial rate; format: functional, Cardiac atrium
How it was run: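 Isolated guinea pig atria (300–500 g, either sex) in modified Tyrode's gassed with 98% O2/2% CO2, resting tension 1 g, isometric recording. Rate measured in spontaneously beating atria at 37 °C after ≥30 min equilibration. Contractility (g) measured in left atria paced at 2.5 Hz (3 ms pulses, 1.5× threshold), 30 °C, 20 min equilibration. EC30 is the concentration lowering the predrug value by 30%.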

Cavia porcellus [6] = organism: Cavia porcellus; assay: Evaluated in vitro for its effect on atrial contractility in electrically stimulated isolated guinea pig left atria; settings: Cardiac atrium
Cavia porcellus [7] = organism: Cavia porcellus; assay: Evaluated in vitro for the effect on spontaneous atrial rate in isolated guinea pig atria; format: functional; settings: Cardiac atrium; how it was run: as §1

| Structure (SMILES) | Decrease (Rattus norvegicus) [%] | also measured |
| --- | --- | --- |
| COc1ccc(CCN(CCCN2CCc3cc(OC)c(OC)cc3CC2=O)CCc2ccc(OC)c(OC)c2)cc1OC | -28 |  |
| COc1ccc(CCSCCCN2CCc3cc(OC)c(OC)cc3CC2=O)cc1OC | 1 |  |
| COc1cc2c(cc1OC)CC(=O)N(CCCN(C)CCc1c(Cl)cccc1Cl)CC2.Cl.Cl.Cl.Cl | -13 |  |
| COc1cc2c(cc1OC)CC(=O)N(CCCN(C)CCc1ccc(N(C)C)cc1)CC2.Cl.Cl | -60 |  |
| COc1cc2c(cc1OC)CC(=O)N(CCCN(C)CCc1ccccc1)CC2.Cl.Cl | -52 |  |
| COc1cc2c(cc1OC)CC(=O)N(CCCN(C)CCc1ccc(C(C)(C)C)cc1)CC2.Cl.Cl | -58 |  |
| COc1ccc(CC[S+]([O-])CCCN2CCc3cc(OC)c(OC)cc3CC2=O)cc1OC (stereo not drawn) | -4 |  |
| COc1cc2c(cc1O)CC(=O)N(CCCN(C)CCc1ccc(OC)c(OC)c1)CC2 | -29 |  |
| COc1cc2c(cc1OC)CC(=O)N(CCCN(C)CCc1ccc(OCc3ccccc3)cc1)CC2 | -27 |  |
| COc1ccc(CCN(CCCN2CCc3cc(OC)c(OC)cc3CC2=O)C(C)=O)cc1OC | -3 |  |
| COc1ccc(NCCCN(C)CCCN2CCc3cc(OC)c(OC)cc3CC2=O)cc1OC | -51 |  |
| COc1cc2c(cc1OC)CC(=O)N(CCCN(C)CCc1ccc(N)cc1)CC2 | -30 |  |
| CCOC(=O)N(CCCN1CCc2cc(OC)c(OC)cc2CC1=O)CCc1ccc(OC)c(OC)c1 | -8 |  |
| COc1ccc(CN(C)CCCN2CCc3cc(OC)c(OC)cc3CC2=O)cc1OC | -26 |  |
| CCCCOc1ccc(CCN(C)CCCN2CCc3cc(OC)c(OC)cc3CC2=O)cc1 | -55 |  |
| COc1ccc(N(C)CCCN2CCc3cc(OC)c(OC)cc3CC2=O)cc1OC | -17 |  |
| COc1ccc(CC[N+](C)(C)CCCN2CCc3cc(OC)c(OC)cc3CC2=O)cc1OC.[I-] | -9 |  |
| COc1ccc(NCCN(C)CCCN2CCc3cc(OC)c(OC)cc3CC2=O)cc1OC | -39 |  |
| COc1ccc(CCN(C)CC(O)CN2CCc3cc(OC)c(OC)cc3CC2=O)cc1OC (stereo not drawn) | -28 |  |
| COc1ccc(CCN(C)CCCN2CCCc3cc(OC)c(OC)cc3C2=O)cc1OC |  | Decrease (Felis catus [1]): -8% |

| Structure (SMILES) | Decrease (Rattus norvegicus) [%] | also measured |
| --- | --- | --- |
| COc1ccc(CCS(=O)(=O)CCCN2CCc3cc(OC)c(OC)cc3CC2=O)cc1OC | -1 |  |
| COc1ccc(CCN(C)CCCN2CCc3cc(O)c(O)cc3CC2=O)cc1OC | -30 |  |
| COc1cc2c(cc1OC)CC(=O)N(CCCN(C)CCc1ccc(Cl)cc1)CC2.Cl | -55 |  |
| COc1ccc2c(c1)CC(=O)N(CCCN(C)CCc1ccc(OC)c(OC)c1)CC2.Cl.Cl | -44 |  |
| COc1ccc(CCN(C)CC(C)CN2CCc3cc(OC)c(OC)cc3CC2=O)cc1OC.Cl (stereo not drawn) | -43 |  |
| COc1ccc(CCN(C)CCCN2CCc3ccc(OC)c(OC)c3CC2=O)cc1OC.Cl | -34 |  |
| COc1ccc(SCCCN(C)CCCN2CCc3cc(OC)c(OC)cc3CC2=O)cc1OC.Cl | -47 |  |
| COc1ccc(CCN(C)CCCN2CCc3cc(C)c(C)cc3CC2=O)cc1OC.Cl.Cl | -49 |  |
| COc1ccc(CCN(C)CCCN2CCc3cc4c(cc3CC2=O)OCCO4)cc1OC.Cl | -49 |  |
| COc1ccc2c(c1)CCN(CCCN(C)CCc1ccc(OC)c(OC)c1)C(=O)C2.Cl | -31 |  |
| COc1cc2c(cc1OC)CC(=O)N(CCCN(C)CCc1cc(OC)c(OC)c(OC)c1)CC2.Cl | -21 |  |
| COc1cc2c(cc1OC)CC(=O)N(CCCN(C)CCc1ccc(O)cc1)CC2.Cl | -33 |  |
| COc1cc2c(cc1O)CCN(CCCN(C)CCc1ccc(OC)c(OC)c1)C(=O)C2.Cl | -47 |  |
| COc1ccc(CCN(C)CCCN2CCc3cc(OC)c(OC)cc3C2=O)cc1OC.Cl |  | Decrease (Felis catus [1]): -29% |
| COc1ccc(CCN(C)CCCN2CCc3cc4c(cc3CC2=O)OCO4)cc1OC.Cl | -42 |  |
| COc1ccc(CCN(C)CCCN2CCc3cc(OC)c(OC)cc3CC2=O)cc1.Cl | -42 |  |
| COc1cc(OC)c(CCN(C)CCCN2CCc3cc(OC)c(OC)cc3CC2=O)c(OC)c1.Cl | -25 |  |
| COc1ccc(SCCN(C)CCCN2CCc3cc(OC)c(OC)cc3CC2=O)cc1OC.Cl | -44 |  |
| COc1ccc(CCN(C)CCCN2Cc3cc(OC)c(OC)cc3C2=O)cc1OC.Cl |  | Decrease (Felis catus [2]): -16%; EC30 (Cavia porcellus [3]): 0.608 µg/mL; EC30 (Oryctolagus cuniculus): 21.3 µg/mL; Ratio [4]: 35; Ratio [5]: 154; EC30 (Cavia porcellus [6]): 93.6 µg/mL |
| COc1cc2c(cc1OC)CC(=O)N(CCCN(C)CCc1ccc([N+](=O)[O-])cc1)CC2.Cl | -41 |  |

| Structure (SMILES) | Decrease (Rattus norvegicus) [%] | also measured |
| --- | --- | --- |
| COc1ccc(CCCCCN(C)CCCN2CCc3cc(OC)c(OC)cc3CC2=O)cc1OC.Cl | -36 |  |
| COc1ccc(OCCCCN(C)CCCN2CCc3cc(OC)c(OC)cc3CC2=O)cc1OC.Cl | -37 |  |
| COc1ccc(CCCCN(C)CCCN2CCc3cc(OC)c(OC)cc3CC2=O)cc1OC.Cl | -46 |  |
| COc1ccc(CCCN(C)CCCN2CCc3cc(OC)c(OC)cc3CC2=O)cc1OC.Cl | -55 |  |
| COc1ccc(CCNCCCN2CCc3cc(OC)c(OC)cc3CC2=O)cc1OC.Cl | -66 |  |
| C=CCN(CCCN1CCc2cc(OC)c(OC)cc2CC1=O)CCc1ccc(OC)c(OC)c1.Cl | -65 |  |
| COc1ccc(CCN(C)CCCN2CCc3ccccc3CC2=O)cc1OC.Cl | -35 |  |
| COc1cc2c(cc1OC)CC(=O)N(CCCN(C)CCc1ccc(OS(C)(=O)=O)cc1)CC2.Cl | -46 |  |
| COc1ccc(OCCCN(C)CCCN2CCc3cc(OC)c(OC)cc3CC2=O)cc1OC.Cl | -63 |  |
| COc1ccc(OCCN(C)CCCN2CCc3cc(OC)c(OC)cc3CC2=O)cc1OC.Cl | -59 |  |
| COc1ccc(CCN(C)CCN2CCc3cc(OC)c(OC)cc3CC2=O)cc1OC.Cl | -13 |  |
| COc1cc2c(cc1OC)CC(=O)N(CCCN(C)CCc1ccc(Cl)c(Cl)c1)CC2.Cl.Cl | -47 |  |
| CCCN(CCCN1CCc2cc(OC)c(OC)cc2CC1=O)CCc1ccc(OC)c(OC)c1.Cl | -56 |  |
| COc1ccc(CCN(C)CCCCN2CCc3cc(OC)c(OC)cc3CC2=O)cc1OC.Cl | -33 |  |
| COc1ccc(CCN(C)CCCN2CCc3c(OC)ccc(OC)c3CC2=O)cc1OC.Cl | -21 |  |
| COc1ccc(CCN(C)CCCN2CCc3c(C)c(C)c(C)c(C)c3CC2=O)cc1OC.Cl | -41 |  |
| COc1ccc(CCN(C)CCC[C@@](C#N)(c2ccc(OC)c(OC)c2)C(C)C)cc1OC [(S)-VERAPAMIL] |  | EC30 (Cavia porcellus [7]): 0.0694 µg/mL (≈ 0.153 µM); EC30 (Oryctolagus cuniculus): 0.0284 µg/mL (≈ 0.0625 µM); Ratio [4]: 0.409; Ratio [5]: 0.88; EC30 (Cavia porcellus [6]): 0.0611 µg/mL (≈ 0.134 µM) |
| COc1ccc([C@@H]2Sc3ccccc3N(CCN(C)C)C(=O)[C@@H]2OC(C)=O)cc1 [DILTIAZEM] |  | EC30 (Cavia porcellus [7]): 0.14 µg/mL (≈ 0.338 µM); EC30 (Oryctolagus cuniculus): 0.0741 µg/mL (≈ 0.179 µM); Ratio [4]: 0.53; Ratio [5]: 19.5; EC30 (Cavia porcellus [6]): 2.73 µg/mL (≈ 6.59 µM) |
| COC(=O)C1=C(C)NC(C)=C(C(=O)OC)C1c1ccccc1[N+](=O)[O-] [NIFEDIPINE] |  | EC30 (Cavia porcellus [7]): 0.11 µg/mL (≈ 0.318 µM); EC30 (Oryctolagus cuniculus): 0.00397 µg/mL (≈ 0.0115 µM); Ratio [4]: 0.036; Ratio [5]: 0.135; EC30 (Cavia porcellus [6]): 0.0149 µg/mL (≈ 0.043 µM) |
| COc1ccc(CCN(C)CCCN2CCc3cc(OC)c(OC)cc3CC2=O)cc1OC.Cl [ZATEBRADINE HYDROCHLORIDE] | -56 | Decrease (Felis catus [1]): -56%; EC30 (Cavia porcellus [7]): 0.03 µg/mL; EC30 (Oryctolagus cuniculus): 15 µg/mL; Ratio [4]: 500; Ratio [5]: 3600; EC30 (Cavia porcellus [6]): 108 µg/mL |
